Broadly, the IC50 is the concentration that gives 50% inhibition. A high value points to lower potency. Usually MIC stands for the lowest concentration that inhibits growth of the organism.

In brackets after ≈: the same amount, converted by molar mass.

In one experiment the test system is HL-60. The experiment can be described thus: Cytotoxicity against human HL60 cells after 72 hrs by MTT assay. Conditions: HL-60, 72 h. The format is functional, cell-based. In short, it runs like this: (§1)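 HL-60 cells were assayed by MTT and A549 cells by SRB. Read-out is IC50, given in μM.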
For orientation: Tetrazolium assays rely on reduction of a dye to a coloured formazan, in cell work by metabolically active cells.

The subject of a further experiment is A549. Put plainly: Cytotoxicity against human A549 cells after 24 hrs by SRB assay. It counts as functional. In short, it runs like this:
as §1

Another experiment deals with Bacillus subtilis. Put plainly: Antibacterial activity against Bacillus subtilis by agar dilution method. It counts as functional. In short, it runs like this:
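Agar dilution, with the same panel also run against E. coli, A. aerogenes, P. aeruginosa, S. aureus and C. albicans. Read-out is the MIC, given in μM.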
A general note: In agar dilution the substance is mixed into plates at graded concentrations.

For the molecule `CC/C=C(\C)c1ccc(CC)c(=O)o1` [NOCAPYRONE E], the IC50 in the experiment with HL-60 was at least 100 µM; in the experiment on A549, “>=100 uM”. In addition, the minimal inhibitory concentration (MIC) against Bacillus subtilis was 26 µM (≈ 5 µg/mL).

`CC/C=C(\C)c1ccc(C)c(=O)o1` [NOCAPYRONE F]: the IC50 in the experiment on HL-60 was at least 100 µM; with A549, “>=100 uM”. Moreover, in the experiment on Bacillus subtilis, the MIC is 14 µM (≈ 2.5 µg/mL).

Regarding `CCc1ccc(/C(C)=C/[C@H](C)O)oc1=O` [NOCAPYRONE G], the IC50 with HL-60 is at least 100 µM; in the experiment on A549 it was “>=100 uM”. This molecule also came in with an MIC in the experiment with Bacillus subtilis of 12 µM (≈ 2.5 µg/mL).

With `COc1ccc(/C=c2\nc(OC)/c(=C/c3ccc(OC)cc3)n(C)c2=O)cc1` [NOCAZINE A], the results for the half-maximal inhibitory concentration (IC50) in the experiment with HL-60 and with A549 were at least 100 µM and “>=100 uM”, respectively.

For the molecule `COc1ccc(/C=c2/c(OC)n/c(=C\c3ccccc3)c(=O)n2C)cc1` [NOCAZINE B], the IC50 in the experiment with HL-60 was at least 100 µM; in the experiment with A549 it was “>=100 uM”.

Consider `COc1ccc(/C=C2/C(=O)N[C@@H](Cc3ccccc3)C(=O)N2C)cc1` [NOCAZINE C], for which the IC50 is at least 100 µM in the experiment with HL-60 and “>=100 uM” in the experiment with A549.

With `OC[C@@H]1COC(c2ccccc2O)=N1` [NOCAZOLINE A], the IC50 with HL-60 is at least 100 µM; in the experiment on A549 it was “>=100 uM”.

The record behind these values is ChEMBL document CHEMBL1833874, “Α-pyrones and diketopiperazine derivatives from the marine-derived actinomycete Nocardiopsis dassonvillei HR10-5” (J Nat Prod, 2011).
